In ChEMBL document CHEMBL4311989, “Anti-hepatitis-C virus activity and QSAR study of certain thiazolidinone and thiazolotriazine derivatives as potential NS5B polymerase inhibitors” (Eur J Med Chem, 2019):

Legend:
Hepatitis C virus = experiment: Antiviral activity against HCV genotype 1a infected in human Huh7.5 cells assessed as reduction in viral replication by measuring HCV core antigen level by ELISA; type: functional, organism-based, Hepacivirus hominis; settings: subtype 1a
Procedure, shortened: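 HCV GT1a replication in Huh-7.5 human hepatoma cells; HCV core protein quantified by core antigen ELISA per kit instructions. EC50 taken as concentration reducing HCV replication by 50%, with VCH-759 as reference.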

[1] = Cytotoxicity against human RPTEC/TERT1 cells assessed as reduction in cell viability incubated for 24 hrs by MTT assay; type: cell-based
Procedure, shortened: (§1)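 Transformed normal human cells (THLE-2 liver epithelial; RPTEC/TERT1 proximal tubular epithelial) exposed to compound; viability read by MTT reduction to formazan. CC50 defined as concentration reducing cell viability by 50%; VCH-759 run as reference.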

[2] = Selectivity index, ratio of CC50 for human RPTEC/TERT1 cells to EC50 for HCV infected in human Huh7.5 cells; type: toxicity, cell-based; settings: read-out: Ratio CC50/EC50
Procedure, shortened: (§2)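 SI computed as CC50 on THLE-2 or RPTEC/TERT1 (MTT viability) divided by EC50 from HCV-infected Huh7.5 cells (core antigen ELISA).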

[3] = Selectivity index, ratio of CC50 for human THLE2 cells to EC50 for HCV infected in human Huh7.5 cells; type: toxicity, cell-based; settings: THLE2 cells (CC50) and HCV-infected Huh7.5 cells (EC50); procedure, shortened: as §2
[4] = target: RNA-directed RNA polymerase (Hepacivirus hominis, UniProt O39930); experiment: Inhibition of recombinant HCV genotype 1a NS5B polymerase coincubated with HCV international ribosome entry site template sequence containing nucleotide residues 21-371 of HCV 5'-untranslated Escherichia coli DNA polymerase I region incubated for 3 hrs by scintillation/luminescence counter method; design: species or system Hepatitis C virus subtype 1a
Procedure, shortened: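 Recombinant GT1a NS5B RdRp, […] (GenBank AF356827), used at 0.26 ug/well; VCH-759 as non-nucleoside positive control; IC50 determined.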

[5] = target: RNA-directed RNA polymerase (Hepacivirus hominis) (UniProt O39930); experiment: Potency index, ratio of VCH-759 IC50 to compound IC50 for HCV genotype 1a recombinant NS5B polymerase coincubated with HCV international ribosome entry site template sequence containing nucleotide residues 21-371 of HCV 5'-untranslated Escherichia coli DNA polymerase I region; settings: Hepatitis C virus subtype 1a
[6] = Cytotoxicity against human THLE2 cells assessed as reduction in cell viability incubated for 24 hrs by MTT assay; type: cell-based, THLE-2; procedure, shortened: as §1

Structure (SMILES) | EC50 (Hepatitis C virus) | IC50 [4] | also measured
O=C(CN1C(=O)S/C(=C\c2ccccc2Cl)C1=O)Nc1ccccc1 | 3.8 µM | 0.035 µM | CC50 at 24 h [1]: 161 µM; selectivity ratio [2]: 42.5; selectivity ratio [3]: 27; Ratio IC50 [5]: 4; CC50 at 24 h [6]: 103 µM
O=c1/c(=C\c2ccc(F)cc2)sc2n1CN(c1ccccc1)CN=2 | 18.7 µM | 2.2 µM | 
O=C(CN1C(=O)S/C(=C\c2ccccc2)C1=O)Nc1ccc(Cl)cc1 | 16.7 µM | 0.14 µM | 
O=C(CN1C(=O)S/C(=C\c2ccc(F)cc2)C1=O)Nc1ccccc1 | 8.4 µM | 0.14 µM | 
COc1ccc(N2CN=c3s/c(=C/c4ccc(Cl)cc4)c(=O)n3C2)cc1 | 10.3 µM | 3.53 µM | 
O=c1/c(=C\c2ccc(Cl)cc2)sc2n1CN(c1ccccc1)CN=2 | 10.9 µM | 0.12 µM | Ratio IC50 [5]: 1 to 2
COc1ccc(NC(=O)CN2C(=O)S/C(=C\c3ccc(F)cc3)C2=O)cc1 | 10.8 µM | 0.39 µM | 
COc1ccc(NC(=O)CN2C(=O)S/C(=C\c3ccc(Cl)cc3Cl)C2=O)cc1 | 43.9 µM | 0.32 µM | 
O=c1/c(=C\c2ccc(Cl)cc2Cl)sc2n1CN(c1ccccc1)CN=2 | 14.5 µM | 1.37 µM | 
CC1CCC(C(=O)N(c2cc(-c3ccccc3)sc2C(=O)O)C2CCC(O)CC2)CC1 (configuration not stated) [VCH-759] | 5.29 µM | 0.14 µM | CC50 at 24 h [1]: 81.3 µM; selectivity ratio [2]: 15.4; selectivity ratio [3]: 11.7; CC50 at 24 h [6]: 61.8 µM
COc1ccc(NC(=O)CN2C(=O)S/C(=C\c3ccc(Cl)cc3)C2=O)cc1 | 43.9 µM | 0.37 µM | 
COc1ccc(/C=C2\SC(=O)N(CC(=O)Nc3ccc(OC)cc3)C2=O)cc1 | 19.6 µM | 0.78 µM | 
O=C(CN1C(=O)S/C(=C\c2ccccc2)C1=O)Nc1ccccc1 | 19.6 µM | 4.8 µM | 
O=C(CN1C(=O)S/C(=C\c2ccc(Cl)cc2Cl)C1=O)Nc1ccc(Cl)cc1 | 44 µM | 5.12 µM | 
O=c1/c(=C\c2ccccc2)sc2n1CN(c1ccc(Cl)cc1)CN=2 | 19.3 µM | 0.49 µM | 
O=c1/c(=C\c2ccccc2)sc2n1CN(c1ccccc1)CN=2 | 13.3 µM | 0.62 µM | 
N=C1S/C(=C\c2ccccc2)C(=O)N1c1ccccc1 | 11.1 µM | 0.58 µM | 
O=c1/c(=C\c2ccccc2Cl)sc2n1CN(c1ccccc1)CN=2 | 30.7 µM | 0.43 µM | 
O=c1/c(=C\c2ccccc2Cl)sc2n1CN(c1ccc(Cl)cc1)CN=2 | 13.8 µM | 0.09 µM | Ratio IC50 [5]: 1 to 2
O=c1/c(=C\c2ccc(F)cc2)sc2n1CN(c1ccc(Cl)cc1)CN=2 | 6.58 µM | 0.2 µM | 

Structure (SMILES) | EC50 (Hepatitis C virus) | IC50 [4] | also measured
COc1ccc(/C=c2/sc3n(c2=O)CN(c2ccccc2)CN=3)cc1 | 12.6 µM | 0.2 µM | 
O=c1/c(=C\c2ccc(Cl)cc2)sc2n1CN(c1ccc(Cl)cc1)CN=2 | 10.8 µM | 1.82 µM | 
COc1ccc(/C=C2\SC(=O)N(CC(=O)Nc3ccc(Cl)cc3)C2=O)cc1 | 7.93 µM | 0.28 µM | 
COc1ccc(N2CN=c3s/c(=C/c4ccc(Cl)cc4Cl)c(=O)n3C2)cc1 | 13.2 µM | 0.22 µM | 
O=C(CN1C(=O)S/C(=C\c2ccc(F)cc2)C1=O)Nc1ccc(Cl)cc1 | 16.9 µM | 0.1 µM | Ratio IC50 [5]: 1 to 2
COc1ccc(N2CN=c3s/c(=C/c4ccccc4Cl)c(=O)n3C2)cc1 | 13.5 µM | 1.26 µM | 
O=C(CN1C(=O)S/C(=C\c2ccc(Cl)cc2Cl)C1=O)Nc1ccccc1 | 10.8 µM | 0.44 µM | 
COc1ccc(N2CN=c3s/c(=C/c4ccccc4)c(=O)n3C2)cc1 | 10.8 µM | 0.75 µM | 
O=C(C/N=C1/S/C(=C\c2ccccc2)C(=O)N1c1ccccc1)Nc1ccccc1 | 8.98 µM | 0.76 µM | 
O=C(CN1C(=O)S/C(=C\c2ccc(Cl)cc2)C1=O)Nc1ccccc1 | 11.1 µM | 0.085 µM | Ratio IC50 [5]: 1 to 2
COc1ccc(/C=c2/sc3n(c2=O)CN(c2ccc(OC)cc2)CN=3)cc1 | 9.54 µM | 0.54 µM | 
COc1ccc(NC(=O)CN2C(=O)S/C(=C\c3ccccc3Cl)C2=O)cc1 | 11 µM | 1.2 µM | 
COc1ccc(/C=c2/sc3n(c2=O)CN(c2ccc(Cl)cc2)CN=3)cc1 | 24.3 µM | 0.99 µM | 
O=c1/c(=C\c2ccc(Cl)cc2Cl)sc2n1CN(c1ccc(Cl)cc1)CN=2 | 9.5 µM | 0.54 µM | 
COc1ccc(/C=C2\SC(=O)N(CC(=O)Nc3ccccc3)C2=O)cc1 | 11.6 µM | 0.25 µM | 
O=C(CN1C(=O)S/C(=C\c2ccc(Cl)cc2)C1=O)Nc1ccc(Cl)cc1 | 7.8 µM | 0.21 µM | 
O=C(CN1C(=O)S/C(=C\c2ccccc2Cl)C1=O)Nc1ccc(Cl)cc1 | 6.47 µM | 2.99 µM | 
COc1ccc(N2CN=c3s/c(=C/c4ccc(F)cc4)c(=O)n3C2)cc1 | 40.1 µM | 0.07 µM | Ratio IC50 [5]: 1 to 2
COc1ccc(NC(=O)CN2C(=O)S/C(=C\c3ccccc3)C2=O)cc1 | 10.6 µM | 0.45 µM | 
